Results collected from several papers.
Protocols differ between the studies behind these lines.
Target: Serine/threonine-protein kinase Sgk3 (SGK3, Homo sapiens, UniProt Q96BR1)
One construct used (Q96BR1 1-496): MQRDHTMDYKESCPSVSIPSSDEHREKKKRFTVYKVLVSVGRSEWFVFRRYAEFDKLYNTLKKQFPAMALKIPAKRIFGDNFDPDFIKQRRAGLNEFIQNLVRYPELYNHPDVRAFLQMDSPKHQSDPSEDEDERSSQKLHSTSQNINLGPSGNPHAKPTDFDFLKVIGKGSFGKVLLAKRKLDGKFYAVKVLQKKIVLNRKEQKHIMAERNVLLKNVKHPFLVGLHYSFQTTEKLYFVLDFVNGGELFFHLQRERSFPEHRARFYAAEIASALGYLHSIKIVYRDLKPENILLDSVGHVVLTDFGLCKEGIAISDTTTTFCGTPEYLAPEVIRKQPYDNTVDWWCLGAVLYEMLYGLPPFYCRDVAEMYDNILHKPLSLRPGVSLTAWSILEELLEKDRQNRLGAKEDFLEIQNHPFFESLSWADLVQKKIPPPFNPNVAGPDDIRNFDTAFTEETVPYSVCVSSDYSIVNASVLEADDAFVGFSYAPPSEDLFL

`CC(C)(C)c1cc(C=C(C#N)C#N)cc(Br)c1O` gave a remaining activity of 97.7% (enzyme activity; inhibitor; 0.5 µM).
`COc1cc(Nc2ncc(F)c(Nc3ccc4c(n3)NC(=O)C(C)(C)O4)n2)cc(OC)c1OC` has an inhibition of 52% (binding; 10 µM).
`Nc1ncc(-c2nc(N3CCOCC3)nc(N3CCOCC3)n2)c(C(F)F)n1` gave a remaining binding of 44% (binding; competition with immobilised ligand; 10 µM).
With `COc1ncccc1-c1cnn2ccc(N3CCN(C(=O)OC(C)C)CC3)nc12` the remaining binding was 100% (binding; competition with immobilised ligand; 1 µM).
The remaining signal of `O=c1[nH]c2ccccc2n1C1CCN(Cc2ccc(-c3[nH]c4cc5ncnc5cc4nc3-c3ccccc3)cc2)CC1` is reported as 108% (cell-free assay; 0.5 µM).
For `Cn1cc(-c2cccc(N3CCc4c(sc5c4CC(C)(C)C5)C3=O)c2CO)cc(Nc2ccncn2)c1=O`, the inhibition was 5% (enzyme activity; inhibitor; 1 µM).
`Cn1cncc1[C@](O)(COc1ccc(C#N)cc1-c1ccc(OC(F)(F)F)cc1)c1ccc(C#N)cc1` gave a remaining binding of 100% (cell-free assay; competition with immobilised ligand; 1 µM).
For `Cn1cc(-c2cc(F)cc(N3CCn4c(cc5c4CCCC5)C3=O)c2CO)cc(Nc2ccc(N3CCN(C4COC4)CC3)cn2)c1=O`, the inhibition was 14% (enzyme activity; inhibitor; 0.1 µM).
For `Cc1nn(C)cc1-c1nc2c(N3CCN(Cc4ccc(Cl)cc4)CC3)c(Cl)cnc2[nH]1`, the remaining binding was 100% (binding; competition with immobilised ligand; 1 µM).
